Experimental data reported in ChEMBL document CHEMBL4052798, “Design, synthesis and biological evaluation of indole derivatives as Vif inhibitors” (Bioorg Med Chem Lett, 2017).
Calls of active or inactive are those of the source. The calls are words filed in the database; no cut-off is given here.

Assays:
[1] = tested on: Human immunodeficiency virus 1; experiment: Inhibition of doxycycline-induced HIV1 Vif expressed in TREX-hVif-15 cells co-expressing EYFP-N1-tagged human A3G assessed as restoration of Vif-induced A3G degradation level at 20 uM after 48 hrs by Western blot analysis; format: cell-based
Summary of the method: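 TREX-hvif-15 cells were transfected with EYFP-N1-hA3G, and Vif was induced with 0.1 μg/mL Dox. Cells were treated with or without compound at 20 μM. A3G and Vif protein levels were detected by western blot, and A3G restoration was graded qualitatively, lowest to high.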

[2] = tested on: Human immunodeficiency virus 1; experiment: Inhibition of doxycycline-induced HIV1 Vif expressed in TREX-hVif-15 cells co-expressing EYFP-N1-tagged human A3G assessed as reduction in Vif-mediated A3G degradation by measuring fold change in mean fluorescence intensity at 50 uM by flow cytometric method; format: cell-based
Summary of the method: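 TREX-hvif-15 cells with Tet-On-regulated Vif were transfected with EYFP-N1-hA3G, and Vif was induced with 1 μg/mL Dox. Compounds were tested at 50 µM. A3G-EYFP mean fluorescence intensity was expressed as fold change and scored as: no or <1-fold; 1–2; 2–3; >3. Reference groups were A3G⁺/Vif⁻ and A3G⁺/Vif⁺.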

Compound: O=Cc1ccc(-c2ccc3[nH]ccc3c2)nc1
- inhibition [1]: inactive
- fold change (FC) [2]: < 1

Compound: NC(=O)c1ccc(-c2ccc3[nH]ccc3c2)nc1
- inhibition [1]: Active
- fold change (FC) [2]: 2 to 3

Compound: O=Cc1cccc(-c2ccc3[nH]ccc3c2)n1
- inhibition [1]: Active
- fold change (FC) [2]: 1 to 2

Compound: Nc1cccc(-c2ccc3[nH]ccc3c2)n1
- inhibition [1]: Active
- fold change (FC) [2]: 1 to 2

Compound: O=C(O)c1ccnc(-c2ccc3[nH]ccc3c2)c1
- inhibition [1]: Active
- fold change (FC) [2]: 2 to 3

Compound: Nc1ccc(-c2ccc3[nH]ccc3c2)cn1
- inhibition [1]: Active
- fold change (FC) [2]: 2 to 3

Compound: COc1ccc(-c2ccc3[nH]ccc3c2)cn1
- inhibition [1]: Active
- fold change (FC) [2]: 1 to 2

Compound: NC(=O)c1cncc(-c2ccc3[nH]ccc3c2)c1
- inhibition [1]: Active
- fold change (FC) [2]: 1 to 2

Compound: O=C(O)Cc1ccc(-c2ccc3[nH]ccc3c2)cc1
- inhibition [1]: inactive
- fold change (FC) [2]: < 1

Compound: Nc1cccnc1-c1ccc2[nH]ccc2c1
- inhibition [1]: Active
- fold change (FC) [2]: 2 to 3

Compound: O=Cc1ccc(-c2ccc3[nH]ccc3c2)cc1
- inhibition [1]: inactive
- fold change (FC) [2]: < 1

Compound: NC(=O)c1ccnc(-c2ccc3[nH]ccc3c2)c1
- inhibition [1]: inactive
- fold change (FC) [2]: 2 to 3

Compound: Nc1ncccc1-c1ccc2[nH]ccc2c1
- inhibition [1]: Active
- fold change (FC) [2]: 1 to 2

Compound: O=C(O)c1ccc(-c2ccc3[nH]ccc3c2)cc1
- inhibition [1]: Active
- fold change (FC) [2]: 2 to 3

Compound: O=Cc1cccc(-c2ccc3[nH]ccc3c2)c1
- inhibition [1]: Active
- fold change (FC) [2]: 1 to 2

Compound: CS(=O)(=O)c1ccc(-c2ccc3[nH]ccc3c2)cc1
- inhibition [1]: Active
- fold change (FC) [2]: 2 to 3

Compound: O=C(O)c1ccc(-c2ccc3[nH]ccc3c2)nc1
- inhibition [1]: Active
- fold change (FC) [2]: > 3

Compound: N#Cc1ccccc1-c1ccc2[nH]ccc2c1
- inhibition [1]: inactive
- fold change (FC) [2]: < 1

Compound: O=Cc1ccccc1-c1ccc2[nH]ccc2c1
- inhibition [1]: inactive
- fold change (FC) [2]: 1 to 2

Compound: c1ccc(-c2ccc3[nH]ccc3c2)nc1
- inhibition [1]: inactive
- fold change (FC) [2]: < 1
